According to publication PMC2720252 (Regenerative medicine, 2009):

Tests used:
[1] = tested on: 5 mm excisional wounds on adult CD-1 mice; assay: Full-thickness 5 mm excisional wound closure in adult mice; assay type: in vivo, mouse
Procedure, shortened: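 Adult CD-1 mice received 5 mm full-thickness excisional wounds treated with 20% pluronic gel alone (n = 102) or with 60 μM peptide (n = 95). Gel was applied at wounding and again 24 h later. Wounds were imaged under anaesthesia at 1, 4, 7 and 10 days, and area was measured blind to treatment. There were nine independent experiments with 8–16 animals per group. Analysis used t-test with Bonferroni correction.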

[2] = tested on: healed excisional wounds of adult mice; assay: Tensile testing to failure of skin strips with healed wounds; assay type: in vivo, mouse; conditions: 3 months postwounding
[3] = tested on: Cx43-expressing HeLa cells; conditions: cited from earlier work
[4] = tested on: Cx43; assay: Quantitative immunolabeling of Cx43 and ZO-1 in wound epidermis; assay type: in vivo; conditions: adult mouse wound epidermis, 24 h
Procedure, shortened: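 Paired peptide-treated and control wounds were taken from the same five adult mice. Peptide was given at 60 μM in 20% pluronic gel. Sections taken 24 h after injury were labelled with Cx43 and ZO-1 antibodies plus DAPI and imaged by laser scanning confocal microscopy. Epidermal Cx43 particle size, numerical density and total immunolabelled area were quantified.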

[5] = tested on: neutrophils at 2 mm excisional wounds on neonatal mice; assay: Whole-mount myeloperoxidase neutrophil density assay in neonatal wounds; assay type: in vivo, mouse; conditions: 48 h postwounding
Procedure, shortened: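 Two-day-old pups were sedated by hypothermia and given bilateral 2 mm punch wounds at least 1 cm apart; one wound per mouse received 60 μM peptide and the other vehicle. For the 48 h harvest, treatment was repeated at 24 h. Myeloperoxidase-positive cells were grid-counted blind. Analysis used Wilcoxon matched-pairs test.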

[6] = tested on: neutrophils at adult mouse excisional skin injuries; assay: Neutrophil counts in H&E sections of adult excisional wounds; assay type: in vivo; conditions: 24 h and 4 days, three treatment and three control wounds, p < 0.01-0.001
[7] = tested on: 5 mm excisional wounds on adult CD-1 mice; assay type: in vivo, mouse; conditions: two blinded observers, vs vehicle
Procedure, shortened: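 Adult CD-1 mice received full-thickness 5 mm excisional wounds, treated immediately and again at 24 h with 20% pluronic gel with or without 60 μM peptide. Wound images were scored 0–5 by two observers blind to treatment. Redness/swelling was scored at 24 h and 4 days, and appearance/scarring (discoloration, smoothness) at 7 and 10 days. Each wound's score was the mean of both observers. Data came from nine experiments.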

[8] = tested on: wounded skin of neonatal mice; assay: Detection and distribution of peptide in wounded skin; assay type: in vivo, mouse; conditions: whole-mount skin, 60 μM, 2 h postwounding, streptavidin (Alexa 594) confocal
[9] = tested on: second PDZ domain (PDZ2) of zonula occludens (ZO)-1; conditions: cited from earlier work
[10] = adult mice, 5 mm excisional wound, 10-day time course, vs controls

Sequence: RQPKIWFPNRRKPWKKRPRPDDLEI [ACT1]
- healed appearance (qualitative) [1, 10]: less discolored appearance
- swelling / inflammation of wound (qualitative) [1, 10]: less swollen and inflamed
- experiments with significantly accelerated closure rate ([1]; nine independent experiments, 8-16 animals per group): eight of the nine experiments
- overall appearance of healed wounds [2]: improvement in overall appearance of the healed wounds is maintained
- Cx43 distribution and levels ([3]; Cx43-expressing HeLa cells): redistribution of Cx43 from a detergent-soluble to an insoluble fraction without causing changes in overall levels of the protein
- GJ aggregate size and number ([3]; Cx43-expressing HeLa cells): increase in the size and decrease in the number of GJ aggregates
- subcellular targeting of peptide ([3]; HeLa cells): Cytoplasmic targeting
- apically localized ZO-1 staining proximal to wound edge [4]: reduction appeared to be more pronounced
- average size of Cx43 particles (GJs) ([4]; paired wounds on five mice): significant (p < 0.05) overall increase
- numerical density of Cx43 particles ([4]; paired wounds on five mice): significantly (p < 0.05) reduced
- localisation of neutrophils at wound [5]: frequently sequestered in blood vessels
- neutrophil density [6]: significant decreases
- scarring/overall appearance score (0-5) ([7]; 7 and 10 days postwounding): significantly improved
- wound redness score (0-5) ([7]; 24 h and 4 days postwounding): significantly decreased
- spread of peptide in tissue after application to wound [8]: could be observed in tissues surrounding the wound edges
- effect on Cx43-ZO-1 interaction [9]: competitively inhibiting the interaction of endogenous Cx43 molecules with ZO-1
